# Data published in ChEMBL document CHEMBL1123296, “Potential antiatherosclerotic agents. 5. An acyl-CoA:cholesterol O-acyltransferase inhibitor with hypocholesterolemic activity” (J Med Chem, 1986).
# Values joined by “and” are separate entries in the source; they are usually repeats but may differ in a detail not shown here. Identical values can stand only once.
# Legend:
# Rattus norvegicus [1] = assay: Effect of serum lipids in cholesterol-fed rats and Serum cholesterol at a dose of 1 mg/kg per day of the compound.; format: functional
# Summary of the method: (§1)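 Rats fed diet with 1% cholesterol and 0.5% cholic acid, compound given in the diet at 1, 3 or 10 mg/kg per day. Read-outs were liver cholesterol (mg/g), serum cholesterol and serum triglycerides (mg/dL), each given as mean ± SEM. ED50 was derived from the dose response of liver cholesterol.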
# Rattus norvegicus [2] = assay: (§2) Effect of serum lipids in cholesterol-fed rats Serum triglyceride at a dose of 1 mg/kg per day of the compound.; format: functional; summary of the method: as §1
# Rattus norvegicus [3] = assay: Compound was evaluated for the effect of serum lipids in cholesterol-fed rats Serum triglyceride at a dose of 10 mg/kg per day; format: functional; summary of the method: as §1
# Rattus norvegicus [4] = species: Rattus norvegicus; assay: Compound was evaluated for the effect on serum lipids in cholesterol-fed rats; format: functional; summary of the method: as §1
# Rattus norvegicus [5] = species: Rattus norvegicus; assay: Effective concentration required to effect liver cholesterol concentrations in rat; format: functional; summary of the method: as §1
# Rattus norvegicus [6] = assay: as §2; format: functional; summary of the method: as §1; remark: listed apart in the source
# Rattus norvegicus [7] = species: Rattus norvegicus; assay: Effect of liver Cholesterol absorption in cholesterol-fed rats; format: functional; summary of the method: as §1
# [8] = biological target: T1, Sterol O-acyltransferase 1 (Homo sapiens, UniProt P35610); assay: In vitro inhibitory activity against acyl coenzyme A:cholesterol acyltransferase
# T1 sequence (P35610 whole entry): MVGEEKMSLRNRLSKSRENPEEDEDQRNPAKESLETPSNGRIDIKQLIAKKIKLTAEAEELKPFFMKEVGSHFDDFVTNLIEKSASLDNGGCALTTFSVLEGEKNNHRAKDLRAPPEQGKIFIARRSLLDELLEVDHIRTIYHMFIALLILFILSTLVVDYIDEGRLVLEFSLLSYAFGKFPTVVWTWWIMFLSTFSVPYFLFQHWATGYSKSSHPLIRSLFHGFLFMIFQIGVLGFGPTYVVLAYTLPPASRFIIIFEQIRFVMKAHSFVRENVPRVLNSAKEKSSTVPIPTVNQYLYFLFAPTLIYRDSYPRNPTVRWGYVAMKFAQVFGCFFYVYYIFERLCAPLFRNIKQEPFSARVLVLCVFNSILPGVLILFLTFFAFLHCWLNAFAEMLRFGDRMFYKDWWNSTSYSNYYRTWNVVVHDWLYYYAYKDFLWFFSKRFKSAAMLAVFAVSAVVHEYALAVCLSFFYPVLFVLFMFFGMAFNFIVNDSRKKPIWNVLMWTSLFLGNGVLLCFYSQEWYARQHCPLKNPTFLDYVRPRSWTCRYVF
SMILES,Cholesterol (Rattus norvegicus [1]),Triglycerides (Rattus norvegicus [2]) [mg/dL],Triglycerides (Rattus norvegicus [3]) [mg/dL],Cholesterol (Rattus norvegicus [4]) [mg/dL],ED50 (Rattus norvegicus [5]) [mg/kg],Triglycerides (Rattus norvegicus [6]) [mg/dL],Liver cholesterol (Rattus norvegicus [7]) [mg/g],IC50 [8] [µM]
CCCCCCCN(Cc1ccc(CC(C)(C)C)cc1)C(=O)Nc1ccc(F)cc1F [CL-277082],211 mg/dL and 357 mg/dL,132,77,84,5.4,121,15.6,
CC(=O)[C@H]1CC[C@H]2[C@@H]3CCC4=CC(=O)CC[C@]4(C)[C@H]3CC[C@]12C [PROGESTERONE],,,,,,,,17
